Tests used:
P2Y purinoceptor 12 = P2Y purinoceptor 12 (Homo sapiens, UniProt Q9H244); assay: Displacement of [33P]ADP from human recombinant P2Y12 receptor expressed in CHO cells; assay type: cell-based
How it was run: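 Washed membranes from CHO cells expressing synthetic human P2Y12, incubated 1 h at room temperature with 0.2 nM 33P-MeSADP in 50 mM Tris/100 mM NaCl/1 mM EDTA. Compound was tested as a 7-point 3-fold series in triplicate. Nonspecific binding was defined with 300 nM 2-MeSADP, followed by filtration.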

[1] = Antiplatelet aggregation activity against adenosine diphosphate-induced human platelet rich plasma assessed as inhibition of platelet aggregation by turbidimetric method; assay type: functional; conditions: Homo sapiens, Platelet, Plasma
How it was run: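 Human PRP, prepared by two-step centrifugation and adjusted to 330 000 platelets/μL with PPP. Compound was preincubated 5 min at 37 °C in 0.5% DMSO, then 20 μM ADP was added. OD626 was read kinetically for 15 min at 37 °C with mixing between reads.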

Platelet = assay: Relative potency, ratio of IC50 for drug to IC50 for AZD-6140 for platelet aggregation in human platelet rich plasma; assay type: functional

P2Y purinoceptor 12, sequence (Q9H244 whole entry): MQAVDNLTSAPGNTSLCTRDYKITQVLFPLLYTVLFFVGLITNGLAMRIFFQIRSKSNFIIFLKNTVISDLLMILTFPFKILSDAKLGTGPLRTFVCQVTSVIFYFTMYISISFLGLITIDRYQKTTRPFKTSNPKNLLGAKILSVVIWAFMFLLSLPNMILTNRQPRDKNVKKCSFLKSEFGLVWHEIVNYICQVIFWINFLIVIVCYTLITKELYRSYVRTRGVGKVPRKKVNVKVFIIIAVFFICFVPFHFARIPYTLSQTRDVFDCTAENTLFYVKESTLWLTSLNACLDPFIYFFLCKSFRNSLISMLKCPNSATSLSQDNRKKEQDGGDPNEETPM

CCCCOC(=O)N1CCN(C(=O)[C@H](CCC(=O)O)NC(=O)c2cc(OCC3CCN(S(=O)(=O)CC)CC3)cc(-c3ccccc3)n2)CC1
Ki (P2Y purinoceptor 12): 0.0053 µM
IC50 [1]: 3 µM
Ratio IC50 (Platelet): 2.8

CCCCCOC(=O)N1CCN(C(=O)[C@H](CCC(=O)O)NC(=O)c2cc(C(N)=O)cc(-c3ccccc3)n2)CC1
Ki (P2Y purinoceptor 12): 0.0075 µM
IC50 [1]: 8.9 µM
Ratio IC50 (Platelet): 9

CCCCCOC(=O)N1CCN(C(=O)[C@H](CCC(=O)O)NC(=O)c2cc(NC(=O)N3CCN(C)CC3)cc(-c3ccccc3)n2)CC1
Ki (P2Y purinoceptor 12): 0.0032 µM
IC50 [1]: 11 µM
Ratio IC50 (Platelet): 7.2

CCCCOC(=O)N1CCN(C(=O)[C@H](CCC(=O)O)NC(=O)c2cc(OCCCO)cc(-c3ccccc3)n2)CC1
Ki (P2Y purinoceptor 12): 0.0069 µM
IC50 [1]: 2.9 µM
Ratio IC50 (Platelet): 5.1

CCCCOC(=O)N1CCN(C(=O)[C@H](CCC(=O)O)NC(=O)c2cc(OC3CCOCC3)cc(-c3ccccc3)n2)CC1
Ki (P2Y purinoceptor 12): 0.01 µM
IC50 [1]: 4.1 µM
Ratio IC50 (Platelet): 6.3

CCCCOC(=O)N1CCN(C(=O)[C@H](CCC(=O)O)NC(=O)c2cc(OC(=O)N(C)CC3CCOCC3)cc(-c3ccccc3)n2)CC1
Ki (P2Y purinoceptor 12): 0.0015 µM
IC50 [1]: 0.59 µM
Ratio IC50 (Platelet): 0.87

CCCCOC(=O)N1CCN(C(=O)[C@H](CCC(=O)O)NC(=O)c2cc(N3CCC(CN(C)C)CC3)cc(-c3ccccc3)n2)CC1
Ratio IC50 (Platelet): 1.3

CCCCCOC(=O)N1CCN(C(=O)[C@H](CCC(=O)O)NC(=O)c2cc(OCCO)cc(-c3ccccc3)n2)CC1
Ki (P2Y purinoceptor 12): 0.031 µM
IC50 [1]: 12 µM
Ratio IC50 (Platelet): 10

CCCCCOC(=O)N1CCN(C(=O)[C@H](CCC(=O)O)NC(=O)c2cc(NC(=O)C(F)(F)F)cc(-c3ccccc3)n2)CC1
Ki (P2Y purinoceptor 12): 0.0091 µM
IC50 [1]: 8.2 µM
Ratio IC50 (Platelet): 8.2

CCCCCOC(=O)N1CCN(C(=O)[C@H](CCC(=O)O)NC(=O)c2cc(OCC3CCN(S(=O)(=O)CC)CC3)cc(-c3ccccc3)n2)CC1
Ki (P2Y purinoceptor 12): 0.0074 µM
IC50 [1]: 2.8 µM
Ratio IC50 (Platelet): 1.9

CCCCOC(=O)N1CCN(C(=O)[C@H](CCC(=O)O)NC(=O)c2cc(OCCCC)cc(-c3ccccc3)n2)CC1
Ki (P2Y purinoceptor 12): 0.035 µM
IC50 [1]: 27 µM
Ratio IC50 (Platelet): 18

CCCCOC(=O)N1CCN(C(=O)[C@H](CCC(=O)O)NC(=O)c2cc(O)cc(-c3ccccc3)n2)CC1
Ki (P2Y purinoceptor 12): 0.031 µM
IC50 [1]: 8.8 µM
Ratio IC50 (Platelet): 9.7

CCCCOC(=O)N1CCN(C(=O)[C@H](CCC(=O)O)NC(=O)c2cc(OCC3CCCCN3)cc(-c3ccccc3)n2)CC1 (stereo not given in full)
Ki (P2Y purinoceptor 12): 0.011 µM
IC50 [1]: 1.8 µM
Ratio IC50 (Platelet): 2

CCCCOC(=O)N1CCN(C(=O)[C@H](CCC(=O)O)NC(=O)c2cc(OC3CCN(C(C)C)CC3)cc(-c3ccccc3)n2)CC1
Ki (P2Y purinoceptor 12): 0.01 µM
IC50 [1]: 0.88 µM
Ratio IC50 (Platelet): 0.75

CCCCCOC(=O)N1CCN(C(=O)[C@H](CCC(=O)O)NC(=O)c2cc(C(=O)N(C)CCCC)cc(-c3ccccc3)n2)CC1
Ki (P2Y purinoceptor 12): 0.0058 µM
IC50 [1]: 1.8 µM
Ratio IC50 (Platelet): 3.3

CCCCCOC(=O)N1CCN(C(=O)[C@H](CCC(=O)O)NC(=O)c2cc(CCCO)cc(-c3ccccc3)n2)CC1
Ki (P2Y purinoceptor 12): 0.0038 µM
IC50 [1]: 1.9 µM
Ratio IC50 (Platelet): 2.6

CCCCCOC(=O)N1CCN(C(=O)[C@H](CCC(=O)O)NC(=O)c2cc(OC(=O)N(C)C)cc(-c3ccccc3)n2)CC1
Ki (P2Y purinoceptor 12): 0.0055 µM
IC50 [1]: 2.9 µM
Ratio IC50 (Platelet): 1.7

CCOC(=O)N1CCN(C(=O)[C@H](CCC(=O)O)NC(=O)c2cc(NCCO)cc(-c3ccccc3)n2)CC1
Ki (P2Y purinoceptor 12): 0.117 µM
IC50 [1]: 12 µM
Ratio IC50 (Platelet): 14

CCCCOC(=O)N1CCN(C(=O)[C@H](CCC(=O)O)NC(=O)c2cc(OC3CCN(C(C)=O)CC3)cc(-c3ccccc3)n2)CC1
Ki (P2Y purinoceptor 12): 0.0028 µM
IC50 [1]: 1.2 µM
Ratio IC50 (Platelet): 1.1

CCOC(=O)N1CCN(C(=O)[C@H](CCC(=O)O)NC(=O)c2cc(N3CCC(N)CC3)cc(-c3ccccc3)n2)CC1
Ki (P2Y purinoceptor 12): 0.01 µM
IC50 [1]: 2.8 µM
Ratio IC50 (Platelet): 8.1

CCCCOC(=O)N1CCN(C(=O)[C@H](CCC(=O)O)NC(=O)c2cc(OCC3CCNCC3)cc(-c3ccccc3)n2)CC1
Ki (P2Y purinoceptor 12): 0.0042 µM
IC50 [1]: 0.21 µM
Ratio IC50 (Platelet): 0.37

CCCCCOC(=O)N1CCN(C(=O)[C@H](CCC(=O)O)NC(=O)c2cc(OCCC)cc(-c3ccccc3)n2)CC1
Ki (P2Y purinoceptor 12): 0.018 µM
IC50 [1]: 22 µM
Ratio IC50 (Platelet): 28

CCCCCOC(=O)N1CCN(C(=O)[C@H](CCC(=O)O)NC(=O)c2cc(CCCCN(C)C)cc(-c3ccccc3)n2)CC1
Ki (P2Y purinoceptor 12): 0.0033 µM
IC50 [1]: 1 µM
Ratio IC50 (Platelet): 1

CCCCOC(=O)N1CCN(C(=O)[C@H](CCC(=O)O)NC(=O)c2cc(OC3CCN(C(=O)COC)CC3)cc(-c3ccccc3)n2)CC1
Ki (P2Y purinoceptor 12): 0.0024 µM
IC50 [1]: 0.52 µM
Ratio IC50 (Platelet): 0.78

CCCCCOC(=O)N1CCN(C(=O)[C@H](CCC(=O)O)NC(=O)c2cc(C(=O)N(C)CCCOC)cc(-c3ccccc3)n2)CC1
Ki (P2Y purinoceptor 12): 0.0026 µM
IC50 [1]: 0.63 µM
Ratio IC50 (Platelet): 1.4

CCCCOC(=O)N1CCN(C(=O)[C@H](CCC(=O)O)NC(=O)c2cc(OCCC3CCNCC3)cc(-c3ccccc3)n2)CC1
Ki (P2Y purinoceptor 12): 0.003 µM
IC50 [1]: 0.46 µM
Ratio IC50 (Platelet): 0.45

CCCCCOC(=O)N1CCN(C(=O)[C@H](CCC(=O)O)NC(=O)c2cc(OCCCC)cc(-c3ccccc3)n2)CC1
IC50 [1]: 28 µM
Ratio IC50 (Platelet): 28

CCCCCCOC(=O)N1CCN(C(=O)[C@H](CCC(=O)O)NC(=O)c2cc(OCCO)cc(-c3ccccc3)n2)CC1
Ki (P2Y purinoceptor 12): 0.018 µM
IC50 [1]: 21 µM
Ratio IC50 (Platelet): 13

CCCCCOC(=O)N1CCN(C(=O)[C@H](CCC(=O)O)NC(=O)c2cc(N3CCC(CN)CC3)cc(-c3ccccc3)n2)CC1
Ratio IC50 (Platelet): 0.62

CCOC(=O)N1CCN(C(=O)[C@H](CCC(=O)O)NC(=O)c2cc(N3CCC(O)CC3)cc(-c3ccccc3)n2)CC1
IC50 [1]: 9.9 µM
Ratio IC50 (Platelet): 10

CCOC(=O)N1CCN(C(=O)[C@H](CCC(=O)O)NC(=O)c2cc(OCC3CCNCC3)cc(-c3ccccc3)n2)CC1
IC50 [1]: 4 µM
Ratio IC50 (Platelet): 2.7

CCCCCOC(=O)N1CCN(C(=O)[C@H](CCC(=O)O)NC(=O)c2cc(NC(=O)OCCCN)cc(-c3ccccc3)n2)CC1
Ki (P2Y purinoceptor 12): 0.0019 µM
IC50 [1]: 5.7 µM
Ratio IC50 (Platelet): 3.9

CCCCCOC(=O)N1CCN(C(=O)[C@H](CCC(=O)O)NC(=O)c2cc(C(=O)N(C)CC)cc(-c3ccccc3)n2)CC1
Ki (P2Y purinoceptor 12): 0.0026 µM
IC50 [1]: 0.58 µM
Ratio IC50 (Platelet): 1.3

CCCCCOC(=O)N1CCN(C(=O)[C@H](CCC(=O)O)NC(=O)c2cc(CCC(=O)N3CCOCC3)cc(-c3ccccc3)n2)CC1
Ki (P2Y purinoceptor 12): 0.0037 µM
IC50 [1]: 3.1 µM
Ratio IC50 (Platelet): 2.4

CCCOc1cc(C(=O)N[C@@H](CCC(=O)O)C(=O)N2CCN(C(=O)OCC)CC2)nc(-c2ccccc2)c1
Ki (P2Y purinoceptor 12): 0.12 µM
IC50 [1]: 36 µM
Ratio IC50 (Platelet): 46

CCCCCOC(=O)N1CCN(C(=O)[C@H](CCC(=O)O)NC(=O)c2cc(N3CCC(CN4CCCC4)CC3)cc(-c3ccccc3)n2)CC1
Ratio IC50 (Platelet): 0.93

CCCCOC(=O)N1CCN(C(=O)[C@H](CCC(=O)O)NC(=O)c2cc(N3CCC(CNC)CC3)cc(-c3ccccc3)n2)CC1
Ratio IC50 (Platelet): 1

CCOC(=O)N1CCN(C(=O)[C@H](CCC(=O)O)NC(=O)c2cc(NCCOC)cc(-c3ccccc3)n2)CC1
IC50 [1]: 14 µM
Ratio IC50 (Platelet): 13

CCCCCCOC(=O)N1CCN(C(=O)[C@H](CCC(=O)O)NC(=O)c2cc(N3CCC(CN)CC3)cc(-c3ccccc3)n2)CC1
IC50 [1]: 1.6 µM
Ratio IC50 (Platelet): 1.7

CCOC(=O)N1CCN(C(=O)[C@H](CCC(=O)O)NC(=O)c2cc(NC)cc(-c3ccccc3)n2)CC1
IC50 [1]: 45 µM
Ratio IC50 (Platelet): 36

CCOC(=O)N1CCN(C(=O)[C@H](CCC(=O)O)NC(=O)c2cc(N3CCC(N4CCCC4)CC3)cc(-c3ccccc3)n2)CC1
IC50 [1]: 2 µM
Ratio IC50 (Platelet): 6

CCCCOC(=O)N1CCN(C(=O)[C@H](CCC(=O)O)NC(=O)c2cc(N3CCC(CN4CCCC4)CC3)cc(-c3ccccc3)n2)CC1
Ratio IC50 (Platelet): 1

CCOC(=O)N1CCN(C(=O)[C@H](CCC(=O)O)NC(=O)c2cc(OCCCO)cc(-c3ccccc3)n2)CC1
IC50 [1]: 9 µM
Ratio IC50 (Platelet): 12

CCCCCOC(=O)N1CCN(C(=O)[C@H](CCC(=O)O)NC(=O)c2cc(N3CCC(CNC)CC3)cc(-c3ccccc3)n2)CC1
Ratio IC50 (Platelet): 0.99

CCOC(=O)N1CCN(C(=O)[C@H](CCC(=O)O)NC(=O)c2cc(OC3CCNCC3)cc(-c3ccccc3)n2)CC1
IC50 [1]: 1.9 µM
Ratio IC50 (Platelet): 2.5

CCCCCCOC(=O)N1CCN(C(=O)[C@H](CCC(=O)O)NC(=O)c2cc(N3CCC(COC)CC3)cc(-c3ccccc3)n2)CC1
IC50 [1]: 7.6 µM
Ratio IC50 (Platelet): 8.9

CCOC(=O)N1CCN(C(=O)[C@H](CCC(=O)O)NC(=O)c2cc(N3CCC(CN)CC3)cc(-c3ccccc3)n2)CC1
IC50 [1]: 3.3 µM
Ratio IC50 (Platelet): 3.4

CCOC(=O)N1CCN(C(=O)[C@H](CCC(=O)O)NC(=O)c2cc(OC)cc(-c3ccccc3)n2)CC1
IC50 [1]: 39 µM
Ratio IC50 (Platelet): 55

CCCCCOC(=O)N1CCN(C(=O)[C@H](CCC(=O)O)NC(=O)c2cc(N3CCC(O)CC3)cc(-c3ccccc3)n2)CC1
IC50 [1]: 2.5 µM
Ratio IC50 (Platelet): 3.2

CCOC(=O)N1CCN(C(=O)[C@H](CCC(=O)O)NC(=O)c2cc(OCCN)cc(-c3ccccc3)n2)CC1
IC50 [1]: 7.5 µM
Ratio IC50 (Platelet): 11

CCOC(=O)N1CCN(C(=O)[C@H](CCC(=O)O)NC(=O)c2cc(OCCO)cc(-c3ccccc3)n2)CC1
IC50 [1]: 7.6 µM
Ratio IC50 (Platelet): 12

CCOC(=O)N1CCN(C(=O)[C@H](CCC(=O)O)NC(=O)c2cc(N3CCC(COC)CC3)cc(-c3ccccc3)n2)CC1
IC50 [1]: 10 µM
Ratio IC50 (Platelet): 9.7

CCCCOC(=O)N1CCN(C(=O)[C@H](CCC(=O)O)NC(=O)c2cc(OC3CCNCC3)cc(-c3ccccc3)n2)CC1
IC50 [1]: 1.1 µM
Ratio IC50 (Platelet): 0.99

From ChEMBL document CHEMBL1157562, “Piperazinyl glutamate pyridines as potent orally bioavailable P2Y12 antagonists for inhibition of platelet aggregation” (J Med Chem, 2010)
